Reference: ChEMBL document CHEMBL4325889, “Natural products hybrids: 3,5,4'-Trimethoxystilbene-5,6,7-trimethoxyflavone chimeric analogs as potential cytotoxic agents against diverse human cancer cells” (Eur J Med Chem, 2019)

Key:
Format in all cases: functional
NCI-H226 = experiment: Growth inhibition of human NCI-H226 cells at 10 uM after 48 hrs by SRB assay relative to control; settings: NCI-H226, 48 h, read-out: GI
In short: (§1)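 Screened at the National Cancer Institute by the standard NCI protocol using the sulforhodamine B assay, which measures cellular protein. Single dose of 10 µM. Result is percent growth inhibition; values above 100% mean cell number fell below the initial population. Values are the average of duplicates.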

LOX IMVI = experiment: Growth inhibition of human LOXIMVI cells at 10 uM after 48 hrs by SRB assay relative to control; settings: read-out: GI; in short: as §1
HCC 2998 = experiment: Growth inhibition of human HCC2998 cells at 10 uM after 48 hrs by SRB assay relative to control; settings: HCC 2998, 48 h, read-out: GI; in short: as §1
UO-31 = experiment: Growth inhibition of human UO31 cells at 10 uM after 48 hrs by SRB assay relative to control; settings: UO-31, 48 h, read-out: GI
In short: (§2)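 NCI screen against its human cancer cell line panel by the standard NCI protocol, SRB protein stain. Single dose of 10 μM. Percent growth inhibition versus control; values above 100% mean the cell population fell below the starting number. Each value is the mean of duplicates.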

BT-549 = experiment: Growth inhibition of human BT549 cells at 10 uM after 48 hrs by SRB assay relative to control; settings: BT-549, 48 h, read-out: GI; in short: as §1
CCRF-CEM = experiment: Growth inhibition of human CCRF-CEM cells at 10 uM after 48 hrs by SRB assay relative to control; settings: read-out: GI; in short: as §1
TK-10 = experiment: Growth inhibition of human TK10 cells at 10 uM after 48 hrs by SRB assay relative to control; settings: TK-10, 48 h, read-out: GI; in short: as §2
MOLT-4 = experiment: Growth inhibition of human MOLT4 cells at 10 uM after 48 hrs by SRB assay relative to control; settings: MOLT-4, 48 h, read-out: GI; in short: as §1
UACC-257 = experiment: Growth inhibition of human UACC257 cells at 10 uM after 48 hrs by SRB assay relative to control; settings: UACC-257, 48 h, read-out: GI; in short: as §2
PC-3 = experiment: Growth inhibition of human PC3 cells at 10 uM after 48 hrs by SRB assay relative to control; settings: PC-3, 48 h, read-out: GI; in short: as §1
SF-295 = experiment: Growth inhibition of human SF295 cells at 10 uM after 48 hrs by SRB assay relative to control; settings: SF-295, 48 h, read-out: GI; in short: as §1
Malme-3M = experiment: Growth inhibition of human MALME-3M cells at 10 uM after 48 hrs by SRB assay relative to control; settings: read-out: GI; in short: as §1
SNB-75 = experiment: Growth inhibition of human SNB75 cells at 10 uM after 48 hrs by SRB assay relative to control; settings: SNB-75, 48 h, read-out: GI; in short: as §2
RXF 393 = experiment: Growth inhibition of human RXF393 cells at 10 uM after 48 hrs by SRB assay relative to control; settings: RXF 393, 48 h, read-out: GI; in short: as §1
MDA-MB-435 = experiment: Growth inhibition of human MDA-MB-435 cells at 10 uM after 48 hrs by SRB assay relative to control; settings: MDA-MB-435, 48 h, read-out: GI; in short: as §1
Hs-578T = experiment: Growth inhibition of human Hs 578T cells at 10 uM after 48 hrs by SRB assay relative to control; settings: read-out: GI; in short: as §1
NCI-H23 = experiment: Growth inhibition of human NCI-H23 cells at 10 uM after 48 hrs by SRB assay relative to control; settings: NCI-H23, 48 h, read-out: GI; in short: as §1
NCI/ADR-RES = experiment: Growth inhibition of human NCI/ADR-RES cells at 10 uM after 48 hrs by SRB assay relative to control; settings: read-out: GI; in short: as §1
NCI-H522 = experiment: Growth inhibition of human NCI-H522 cells at 10 uM after 48 hrs by SRB assay relative to control; settings: NCI-H522, 48 h, read-out: GI; in short: as §1
SK-MEL-28 = experiment: Growth inhibition of human SK-MEL-28 cells at 10 uM after 48 hrs by SRB assay relative to control; settings: SK-MEL-28, 48 h, read-out: GI; in short: as §1
SF-539 = experiment: Growth inhibition of human SF539 cells at 10 uM after 48 hrs by SRB assay relative to control; settings: SF-539, 48 h, read-out: GI; in short: as §1
RPMI-8226 = experiment: Growth inhibition of human RPMI8226 cells at 10 uM after 48 hrs by SRB assay relative to control; settings: RPMI-8226, 48 h, read-out: GI; in short: as §1
DU-145 = experiment: Growth inhibition of human DU145 cells at 10 uM after 48 hrs by SRB assay relative to control; settings: DU-145, 48 h, read-out: GI; in short: as §1
SN12C = experiment: Growth inhibition of human SN12C cells at 10 uM after 48 hrs by SRB assay relative to control; settings: read-out: GI; in short: as §1
786-0 = experiment: Growth inhibition of human 786-0 cells at 10 uM after 48 hrs by SRB assay relative to control; settings: 786-0, 48 h, read-out: GI; in short: as §1
NCI-H322M = experiment: Growth inhibition of human NCI-H322M cells at 10 uM after 48 hrs by SRB assay relative to control; settings: read-out: GI; in short: as §1
COLO 205 = experiment: Growth inhibition of human COLO205 cells at 10 uM after 48 hrs by SRB assay relative to control; settings: COLO 205, 48 h, read-out: GI; in short: as §1
HOP-62 = experiment: Growth inhibition of human HOP62 cells at 10 uM after 48 hrs by SRB assay relative to control; settings: HOP-62, 48 h, read-out: GI; in short: as §1
A549 = experiment: Growth inhibition of human A549 cells at 10 uM after 48 hrs by SRB assay relative to control; settings: A549, 48 h, read-out: GI; in short: as §1
K562 = experiment: Growth inhibition of human K562 cells at 10 uM after 48 hrs by SRB assay relative to control; settings: K562, 48 h, read-out: GI; in short: as §1
HL-60(TB) = experiment: Growth inhibition of human HL-60(TB) cells at 10 uM after 48 hrs by SRB assay relative to control; settings: HL-60, 48 h, read-out: GI
In short: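 Run at NCI under its standard single-dose protocol against a leukemia cell panel. Cells were exposed to 10 µM; growth was read by sulforhodamine B staining of cellular protein and expressed as % growth inhibition versus untreated control. Values above 100% mean the cell population fell below the starting count (cytocidal). Each value is the average of duplicates.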

NCI-H460 = experiment: Growth inhibition of human NCI-H460 cells at 10 uM after 48 hrs by SRB assay relative to control; settings: NCI-H460, 48 h, read-out: GI; in short: as §1
OVCAR-4 = experiment: Growth inhibition of human OVCAR4 cells at 10 uM after 48 hrs by SRB assay relative to control; settings: OVCAR-4, 48 h, read-out: GI; in short: as §1
MCF7 = experiment: Growth inhibition of human MCF7 cells at 10 uM after 48 hrs by SRB assay relative to control; settings: MCF7, 48 h, read-out: GI; in short: as §1

Structure (SMILES): COc1ccccc1C(=O)Nc1cccc(-c2cc(=O)c3c(O)c(OC)c(OC)cc3o2)c1
- inhibition of growth at 10 µM (NCI-H226): 13%
- inhibition of growth at 10 µM (LOX IMVI): 4.4%
- inhibition of growth at 10 µM (HCC 2998): -9.63%
- inhibition of growth at 10 µM (UO-31): 15.2%
- inhibition of growth at 10 µM (BT-549): 25.1%
- inhibition of growth at 10 µM (CCRF-CEM): 5.53%
- inhibition of growth at 10 µM (TK-10): -0.86%
- inhibition of growth at 10 µM (MOLT-4): 6.77%
- inhibition of growth at 10 µM (UACC-257): 31.9%
- inhibition of growth at 10 µM (PC-3): 10.3%
- inhibition of growth at 10 µM (SF-295): 6.16%
- inhibition of growth at 10 µM (Malme-3M): -12.7%
- inhibition of growth at 10 µM (SNB-75): 16.4%
- inhibition of growth at 10 µM (RXF 393): -12.1%
- inhibition of growth at 10 µM (MDA-MB-435): 1.26%
- inhibition of growth at 10 µM (Hs-578T): 11.4%
- inhibition of growth at 10 µM (NCI-H23): 1.58%
- inhibition of growth at 10 µM (NCI/ADR-RES): 5.26%
- inhibition of growth at 10 µM (NCI-H522): 41%
- inhibition of growth at 10 µM (SK-MEL-28): -1.9%
- inhibition of growth at 10 µM (SF-539): 9.52%
- inhibition of growth at 10 µM (RPMI-8226): 21.6%
- inhibition of growth at 10 µM (DU-145): -2.87%
- inhibition of growth at 10 µM (SN12C): 5.29%
- inhibition of growth at 10 µM (786-0): 11.3%
- inhibition of growth at 10 µM (NCI-H322M): 8.64%
- inhibition of growth at 10 µM (COLO 205): -7.03%
- inhibition of growth at 10 µM (HOP-62): 16.5%
- inhibition of growth at 10 µM (A549): 22.1%
- inhibition of growth at 10 µM (K562): 15.5%
- inhibition of growth at 10 µM (HL-60(TB)): 0.6%
- inhibition of growth at 10 µM (NCI-H460): -2.21%
- inhibition of growth at 10 µM (OVCAR-4): -5.24%
- inhibition of growth at 10 µM (MCF7): -1.88%
